ChEMBL document CHEMBL4190234, “Design, synthesis and anticancer activity of new monastrol analogues bearing 1,3,4-oxadiazole moiety” (Eur J Med Chem, 2017)

Assays:
Type in all cases: functional
A549 = test: Growth inhibition of human A549/ATCC cells at 10 uM incubated for 48 hrs by sulforhodamine B assay relative to control; conditions: A549, 48 h, read-out: GI
Summary of the method: (§1)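 Single-dose screen at 10 μM final: cells in RPMI 1640, 5% FBS, 2 mM L-glutamine, plated 5,000–40,000/well, preincubated 24 h at 37°C, 5% CO2; drug 48 h; adherent cells fixed with 10% TCA, suspension cells with 16% TCA; SRB stain, absorbance 515 nm; percentage growth versus untreated control, with time-zero plates.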

MOLT-4 = test: Growth inhibition of human MOLT4 cells at 10 uM incubated for 48 hrs by sulforhodamine B assay relative to control; conditions: MOLT-4, 48 h, read-out: GI; summary of the method: as §1
NCI-H522 = test: Growth inhibition of human NCI-H522 cells at 10 uM incubated for 48 hrs by sulforhodamine B assay relative to control; conditions: NCI-H522, 48 h, read-out: GI; summary of the method: as §1
OVCAR-3 = test: Growth inhibition of human OVCAR3 cells at 10 uM incubated for 48 hrs by sulforhodamine B assay relative to control; conditions: OVCAR-3, 48 h, read-out: GI; summary of the method: as §1
HOP-62 = test: Growth inhibition of human HOP62 cells at 10 uM incubated for 48 hrs by sulforhodamine B assay relative to control; conditions: HOP-62, 48 h, read-out: GI; summary of the method: as §1
A498 = test: Growth inhibition of human A498 cells at 10 uM incubated for 48 hrs by sulforhodamine B assay relative to control; conditions: A498, 48 h, read-out: GI; summary of the method: as §1
DU-145 = test: Growth inhibition of human DU145 cells at 10 uM incubated for 48 hrs by sulforhodamine B assay relative to control; conditions: DU-145, 48 h, read-out: GI; summary of the method: as §1
HOP-92 = test: Growth inhibition of human HOP92 cells at 10 uM incubated for 48 hrs by sulforhodamine B assay relative to control; conditions: HOP-92, 48 h, read-out: GI; summary of the method: as §1
EKVX = test: Growth inhibition of human EKVX cells at 10 uM incubated for 48 hrs by sulforhodamine B assay relative to control; conditions: read-out: GI; summary of the method: as §1
786-0 = test: Growth inhibition of human 786-0 cells at 10 uM incubated for 48 hrs by sulforhodamine B assay relative to control; conditions: 786-0, 48 h, read-out: GI; summary of the method: as §1
MDA-MB-435 = test: Growth inhibition of human MDA-MB-435 cells at 10 uM incubated for 48 hrs by sulforhodamine B assay relative to control; conditions: MDA-MB-435, 48 h, read-out: GI; summary of the method: as §1
BT-549 = test: Growth inhibition of human BT549 cells at 10 uM incubated for 48 hrs by sulforhodamine B assay relative to control; conditions: BT-549, 48 h, read-out: GI; summary of the method: as §1
SN12C = test: Growth inhibition of human SN12C cells at 10 uM incubated for 48 hrs by sulforhodamine B assay relative to control; conditions: read-out: GI
Summary of the method: (§2)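 NCI single-dose screen: cells grown in RPMI 1640 with 5% FBS and 2 mM L-glutamine, plated at 5,000–40,000 cells/well and preincubated 24 h at 37 °C, 5% CO2. Compounds taken from DMSO stock and tested at final 10 µM for 48 h. Cells fixed with TCA, stained with 0.4% SRB, absorbance read at 515 nm. Percentage growth calculated against untreated controls; controls held DMSO at the same dilution.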

SK-OV-3 = test: Growth inhibition of human SKOV3 cells at 10 uM incubated for 48 hrs by sulforhodamine B assay relative to control; conditions: SK-OV-3, 48 h, read-out: GI; summary of the method: as §2
NCI-H226 = test: Growth inhibition of human NCI-H226 cells at 10 uM incubated for 48 hrs by sulforhodamine B assay relative to control; conditions: NCI-H226, 48 h, read-out: GI; summary of the method: as §1
SNB-75 = test: Growth inhibition of human SNB75 cells at 10 uM incubated for 48 hrs by sulforhodamine B assay relative to control; conditions: SNB-75, 48 h, read-out: GI; summary of the method: as §2
OVCAR-4 = test: Growth inhibition of human OVCAR4 cells at 10 uM incubated for 48 hrs by sulforhodamine B assay relative to control; conditions: OVCAR-4, 48 h, read-out: GI; summary of the method: as §1
NCI-H23 = test: Growth inhibition of human NCI-H23 cells at 10 uM incubated for 48 hrs by sulforhodamine B assay relative to control; conditions: NCI-H23, 48 h, read-out: GI; summary of the method: as §1
SF-539 = test: Growth inhibition of human SF539 cells at 10 uM incubated for 48 hrs by sulforhodamine B assay relative to control; conditions: SF-539, 48 h, read-out: GI; summary of the method: as §2
HCC 2998 = test: Growth inhibition of human HCC2998 cells at 10 uM incubated for 48 hrs by sulforhodamine B assay relative to control; conditions: HCC 2998, 48 h, read-out: GI; summary of the method: as §1
HL-60(TB) = test: Growth inhibition of human HL-60(TB) cells at 10 uM incubated for 48 hrs by sulforhodamine B assay relative to control; conditions: HL-60, 48 h, read-out: GI
Summary of the method: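 Single dose of 10 µM in the NCI ~60-line panel. Cells grown in RPMI 1640 with 5% FBS and 2 mM L-glutamine, plated and pre-incubated 24 h, then exposed 48 h at 37°C under 5% CO2. Suspension cells fixed with TCA (16% final) and stained with sulforhodamine B, A515 read. Reported as percent growth versus untreated control and as GI%.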

RXF 393 = test: Growth inhibition of human RXF393 cells at 10 uM incubated for 48 hrs by sulforhodamine B assay relative to control; conditions: RXF 393, 48 h, read-out: GI; summary of the method: as §1
HCT-15 = test: Growth inhibition of human HCT15 cells at 10 uM incubated for 48 hrs by sulforhodamine B assay relative to control; conditions: HCT-15, 48 h, read-out: GI; summary of the method: as §1
HCT-116 = test: Growth inhibition of human HCT116 cells at 10 uM incubated for 48 hrs by sulforhodamine B assay relative to control; conditions: HCT-116, 48 h, read-out: GI; summary of the method: as §1
CAKI-1 = test: Growth inhibition of human Caki1 cells at 10 uM incubated for 48 hrs by sulforhodamine B assay relative to control; conditions: CAKI-1, 48 h, read-out: GI; summary of the method: as §1
OVCAR-5 = test: Growth inhibition of human OVCAR5 cells at 10 uM incubated for 48 hrs by sulforhodamine B assay relative to control; conditions: OVCAR-5, 48 h, read-out: GI; summary of the method: as §1
NCI/ADR-RES = test: Growth inhibition of human NCI/ADR-RES cells at 10 uM incubated for 48 hrs by sulforhodamine B assay relative to control; conditions: read-out: GI; summary of the method: as §1
MDA-MB-468 = test: Growth inhibition of human MDA-MB-468 cells at 10 uM incubated for 48 hrs by sulforhodamine B assay relative to control; conditions: MDA-MB-468, 48 h, read-out: GI; summary of the method: as §1
UO-31 = test: Growth inhibition of human UO31 cells at 10 uM incubated for 48 hrs by sulforhodamine B assay relative to control; conditions: UO-31, 48 h, read-out: GI; summary of the method: as §2

With CCOC(=O)C1=C(C)NC(SCc2nnc(-c3ccc(OC)cc3)o2)=NC1c1ccc(F)cc1 (configuration not stated) the inhibition of growth at 10 µM (A549) was 12.7%, the inhibition of growth at 10 µM (MOLT-4) was < 10% and the inhibition of growth at 10 µM (NCI-H522) was 26.5%. The inhibition of growth at 10 µM (OVCAR-3) was < 10%, the inhibition of growth at 10 µM (HOP-62) was 12% and the inhibition of growth at 10 µM (A498) was < 10%. The inhibition of growth at 10 µM (DU-145) was < 10%, the inhibition of growth at 10 µM (HOP-92) was 21.4% and the inhibition of growth at 10 µM (EKVX) was < 10%. The inhibition of growth at 10 µM (786-0) was < 10%, the inhibition of growth at 10 µM (MDA-MB-435) was < 10% and the inhibition of growth at 10 µM (BT-549) was < 10%. The inhibition of growth at 10 µM (SN12C) was < 10%, the inhibition of growth at 10 µM (SK-OV-3) was 14.2% and the inhibition of growth at 10 µM (NCI-H226) was 10.4%. The inhibition of growth at 10 µM (SNB-75) was 17.5%, the inhibition of growth at 10 µM (OVCAR-4) was < 10% and the inhibition of growth at 10 µM (NCI-H23) was < 10%. For the same compound, the inhibition of growth at 10 µM (SF-539) was < 10%, the inhibition of growth at 10 µM (HCC 2998) was < 10% and the inhibition of growth at 10 µM (HL-60(TB)) was 12%. For the same compound, the inhibition of growth at 10 µM (RXF 393) was 14.5%, the inhibition of growth at 10 µM (HCT-15) was < 10% and the inhibition of growth at 10 µM (HCT-116) was < 10%. The inhibition of growth at 10 µM (CAKI-1) was 24.9%, the inhibition of growth at 10 µM (OVCAR-5) was < 10% and the inhibition of growth at 10 µM (NCI/ADR-RES) was < 10%. For the same compound, the inhibition of growth at 10 µM (MDA-MB-468) was < 10% and the inhibition of growth at 10 µM (UO-31) was 21.7%.
In the case of CCOC(=O)C1=C(C)NC(SCc2nnc(-c3ccc(Cl)cc3)o2)=NC1c1cccc(Cl)c1 (configuration not stated), the inhibition of growth at 10 µM (A549) is reported as 29.5%, the inhibition of growth at 10 µM (MOLT-4) is reported as 45% and the inhibition of growth at 10 µM (NCI-H522) is reported as 74.6%. The inhibition of growth at 10 µM (OVCAR-3) was 17.3%, the inhibition of growth at 10 µM (HOP-62) was 25.1% and the inhibition of growth at 10 µM (A498) was < 10%. For the same compound, the inhibition of growth at 10 µM (DU-145) was 13.5%, the inhibition of growth at 10 µM (HOP-92) was 49% and the inhibition of growth at 10 µM (EKVX) was < 10%. For the same compound, the inhibition of growth at 10 µM (786-0) was 43%, the inhibition of growth at 10 µM (MDA-MB-435) was < 10% and the inhibition of growth at 10 µM (BT-549) was 46.9%. The inhibition of growth at 10 µM (SN12C) was < 10%, the inhibition of growth at 10 µM (SK-OV-3) was 29.9% and the inhibition of growth at 10 µM (NCI-H226) was < 10%. The inhibition of growth at 10 µM (SNB-75) was 16.8%, the inhibition of growth at 10 µM (OVCAR-4) was 16.9% and the inhibition of growth at 10 µM (NCI-H23) was < 10%. For the same compound, the inhibition of growth at 10 µM (SF-539) was < 10%, the inhibition of growth at 10 µM (HCC 2998) was 10.3% and the inhibition of growth at 10 µM (HL-60(TB)) was 80.4%. For the same compound, the inhibition of growth at 10 µM (RXF 393) was < 10%, the inhibition of growth at 10 µM (HCT-15) was 29.5% and the inhibition of growth at 10 µM (HCT-116) was 56.5%. The inhibition of growth at 10 µM (CAKI-1) was 35.1%, the inhibition of growth at 10 µM (OVCAR-5) was 10.5% and the inhibition of growth at 10 µM (NCI/ADR-RES) was 21.3%. For the same compound, the inhibition of growth at 10 µM (MDA-MB-468) was < 10% and the inhibition of growth at 10 µM (UO-31) was 35.9%.
Work on CCOC(=O)C1=C(C)NC(SCc2nnc(-c3ccc(C)cc3)o2)=NC1c1ccc(F)cc1 (configuration not stated) yielded an inhibition of growth at 10 µM (A549) of 17.3%, an inhibition of growth at 10 µM (MOLT-4) of 21.6% and an inhibition of growth at 10 µM (NCI-H522) of 22.4%. For the same compound, the inhibition of growth at 10 µM (OVCAR-3) was < 10%, the inhibition of growth at 10 µM (HOP-62) was < 10% and the inhibition of growth at 10 µM (A498) was < 10%. The inhibition of growth at 10 µM (DU-145) was < 10%, the inhibition of growth at 10 µM (HOP-92) was 37% and the inhibition of growth at 10 µM (EKVX) was < 10%. For the same compound, the inhibition of growth at 10 µM (786-0) was 20.2%, the inhibition of growth at 10 µM (MDA-MB-435) was < 10% and the inhibition of growth at 10 µM (BT-549) was 12.8%. For the same compound, the inhibition of growth at 10 µM (SN12C) was 19.9%, the inhibition of growth at 10 µM (SK-OV-3) was < 10% and the inhibition of growth at 10 µM (NCI-H226) was 10.1%. For the same compound, the inhibition of growth at 10 µM (SNB-75) was 13.8%, the inhibition of growth at 10 µM (OVCAR-4) was < 10% and the inhibition of growth at 10 µM (NCI-H23) was < 10%. The inhibition of growth at 10 µM (SF-539) was < 10%, the inhibition of growth at 10 µM (HCC 2998) was < 10% and the inhibition of growth at 10 µM (HL-60(TB)) was 25.2%. The inhibition of growth at 10 µM (RXF 393) was < 10%, the inhibition of growth at 10 µM (HCT-15) was 11.3% and the inhibition of growth at 10 µM (HCT-116) was 18.6%. The inhibition of growth at 10 µM (CAKI-1) was 24.7%, the inhibition of growth at 10 µM (OVCAR-5) was < 10% and the inhibition of growth at 10 µM (NCI/ADR-RES) was < 10%. The inhibition of growth at 10 µM (MDA-MB-468) was 18.1% and the inhibition of growth at 10 µM (UO-31) was < 10%.
